# Results of several laboratories.
# Each line is one published result; the experiments were not run side by side.
# Target: Sigma intracellular receptor 2 (Tmem97, Rattus norvegicus, UniProt Q5U3Y7)
# Observed: ligand displacement
# Technique: radioligand
# Residues used in one study (Q5U3Y7 1-176): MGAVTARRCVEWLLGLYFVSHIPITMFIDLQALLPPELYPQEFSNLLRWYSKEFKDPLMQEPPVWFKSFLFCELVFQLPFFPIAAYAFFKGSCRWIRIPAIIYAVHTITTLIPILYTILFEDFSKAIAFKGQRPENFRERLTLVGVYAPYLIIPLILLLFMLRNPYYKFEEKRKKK
Compound,setting,Ki
COc1cc2c(cc1OC)CN(CCCCn1ccc3c(OC)cccc31)CC2,cell membranes,7.73 nM
CN(C)C(=S)N/N=C1/C(=O)Nc2ccccc21,cell membranes,> 10000 nM
COc1cc2c(cc1OC)CN(C(C)CCc1ccc(O)cc1)CC2 (stereo not shown),,4.92 nM
O=C(NCCN1CCCCC1)c1ccc(OCCCF)c(Br)c1,cell membranes,28.3 nM
COc1ccc2ccn(CCCCN3Cc4cc(OC)c(OC)cc4C3)c2c1,cell membranes,9.46 nM
COc1cc2c(cc1OC)C(=O)N(CCCCN1C(=O)/C(=N\NC(=S)N(C)C)c3ccccc31)CC2,cell membranes,> 10000 nM
O=C(NCCN1CCCCC1)c1ccc(O)c(Br)c1,cell membranes,> 10000 nM
COc1ccc2c(ccn2CCCCN2CCc3cc(OC)c(OC)cc3C2)c1,cell membranes,4.4 nM
O=C(NCCN1CCCCC1)c1cc(Br)ccc1OCCCF,cell membranes,92.9 nM
COc1ccc(CCC(C)N2CCc3cc(OC)c(OC)cc3C2)cc1 (stereo not shown),,0.59 nM
